Measured values as given in ChEMBL document CHEMBL4359886, “Imidazo[2,1-a]isoindole scaffold as an uncharted structure active on Leishmania donovani” (Eur J Med Chem, 2019).
The source made the active and inactive calls. The calls are words filed in the database; no cut-off is given here.

Legend:
[1] = Selectivity index, ratio of CC50 for macrophage-differentiated human THP1 cells to EC50 for Leishmania donovani MHOM/ET/67/HU3 amastigotes harboring luciferase reporter gene infected in macrophage-differentiated human THP1 cells; format: toxicity; conditions: macrophage-differentiated THP-1 cells, read-out: Ratio CC50/EC50
How it was run: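 CC50 came from PMA-differentiated THP-1 cells exposed to compound for 72 h at 37 °C and read by MTT reduction (three independent experiments, triplicate). This was divided by the EC50 against intracellular amastigotes, measured by luciferase luminescence after 72 h of treatment.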

[2] = Cytotoxicity against macrophage-differentiated human THP1 cells assessed as reduction in cell viability incubated for 72 hrs by MTT assay; format: cell-based; conditions: macrophage-differentiated THP-1 cells
How it was run: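 THP-1 cells (3×10^4 per well) were differentiated with PMA (20 ng/mL, 48 h), then kept 24 h in fresh RPMI-1640 with 10% hiFBS. They were exposed to increasing compound concentrations for 72 h at 37 °C, then read by MTT reduction. CC50 is the 50% reduction versus untreated controls. Three independent experiments in triplicate.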

Leishmania donovani [3] = test: Antileishmanial activity against Leishmania donovani MHOM/ET/67/HU3 amastigotes harboring luciferase reporter gene infected in macrophage-differentiated human THP1 cells incubated for 72 hrs by luminescence based assay; format: functional, organism-based; conditions: MHOM/ET/67/HU3, THP-1, 72 h
How it was run: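 THP-1 cells were differentiated with PMA (20 ng/mL, 48 h), then kept 24 h in fresh medium. They were infected 24 h at 35 °C with stationary luciferase-expressing promastigotes at a macrophage:parasite ratio of 1:10, and free parasites were washed off. Compounds were added at 0.62–40 μM for 72 h at 37 °C. Cells were lysed with 0.1% Triton X-100 and luminescence read. EC50 from three independent experiments in triplicate.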

Leishmania donovani [4] = test: Antileishmanial activity against Leishmania donovani promastigotes incubated for 72 hrs by MTT assay; format: functional, organism-based
How it was run: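 Promastigote proliferation was followed for 72 h in the presence of compound, then read by MTT reduction. EC50 is the concentration giving 50% inhibition of proliferation, from three independent experiments.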

[5] = Cytotoxicity against human MRC5 cells assessed as reduction in cell viability incubated for 72 hrs by MTT assay; format: cell-based
How it was run: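 MRC5-SV2 (SV40-transformed human lung fibroblasts) were grown in DMEM with 10% hiFBS at 37 °C, 5% CO₂. Cells were exposed to increasing compound concentrations for 72 h at 37 °C, followed by MTT reduction. CC50 is the concentration reducing proliferation by 50% versus untreated cells. Three independent experiments in triplicate.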

Leishmania donovani [6] = test: Antileishmanial activity against Leishmania donovani promastigotes incubated for 4 hrs by MTT assay; format: functional, organism-based
How it was run: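 L. donovani promastigotes at 20×10^6 cells/mL in RPMI 1640 without serum or phenol red were exposed to compound for 4 h at 26 °C. MTT was then added (0.5 mg/mL final) for 2 h, and formazan was solubilized with 0.5% SDS final. A595 was read. IC50 is the concentration inhibiting MTT reduction by 50%. Run in triplicate, repeated at least twice.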

Leishmania donovani [7] = test: Induction of plasma membrane permeabilization in Leishmania donovani promastigotes assessed as formation of blebbings in plasma membrane at EC70 incubated for 12 hrs by transmission electron microscopic method; format: functional, organism-based
Leishmania donovani [8] = test: Antileishmanial activity against Leishmania donovani promastigotes harboring 3-Luc gene assessed as decrease in intracellular ATP level using DMNEP-D-luciferin as substrate at 5 to 50 uM measured for 10 mins by luminescence based assay; format: functional, organism-based
How it was run: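 3-Luc promastigotes at 20×10^6 cells/mL in serum-free, phenol-red-free RPMI 1640 containing 50 µM DMNPE-D-luciferin. Once luminescence was stable, compound (5–50 µM) was added and luminescence of the live parasites followed in real time. Expressed as percent of untreated parasites. Parasites given 1.5 µM 1,4-naphthoquinone served as control.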

Leishmania donovani [9] = test: Induction of mitochondrial membrane depolarization in Leishmania donovani promastigotes at 30 uM incubated for 4 hrs by Rhodamine 123 dye-based flow cytometric assay; format: functional, organism-based
How it was run: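 Promastigotes at 20×10^6 cells/mL in serum-free, phenol-red-free RPMI 1640 were incubated with compound for 4 h. Rh123 (0.5 µg/mL) was added for 10 min, unbound probe was washed off, and intracellular accumulation was read by flow cytometry (ex 488/em 520 nm). Parasites given 10 mM KCN served as the dysfunctional-mitochondrion control.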

Leishmania donovani [10] = test: Induction of plasma membrane permeabilization in Leishmania donovani promastigotes by sytox green-based fluorescence assay; format: functional, organism-based
How it was run: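 Promastigotes at 20×10^6/mL in serum-free, phenol-red-free RPMI 1640 containing 1 µM SYTOX green received compound (10–50 µM tested). Fluorescence increase (ex 485/em 520 nm) was followed in real time. Triton X-100 (0.1% final) was then added to give full permeabilization, taken as 100%.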

Leishmania donovani [11] = test: Antileishmanial activity against Leishmania donovani promastigotes harboring 3-Luc gene assessed as decrease in intracellular ATP level at 5 to 50 uM using DMNEP-D-luciferin as substrate pretreated for 4 hrs followed by substrate addition measured for 10 mins by luminescence based assay; format: functional, organism-based
How it was run: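 3-Luc promastigotes, which express cytoplasmic luciferase, at 20×10^6 cells/mL in serum-free, phenol-red-free RPMI 1640, incubated with 5, 10, 20, 30, 40 or 50 µM compound for 4 h at 26 °C. DMNPE-D-luciferin then added to 50 µM final, and luminescence recorded for 10 min. Values given as percent of untreated parasites. 1.5 µM 1,4-naphthoquinone used as respiratory-chain-inhibited control.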

Leishmania donovani [12] = test: Induction of mitochondrial membrane depolarization in Leishmania donovani promastigotes assessed as swelling of mitochondrial cristae at EC70 incubated for 12 hrs by transmission electron microscopic method; format: functional, organism-based

SMILES	selectivity ratio [1]	CC50 at 72 h [2]	EC50 (Leishmania donovani [3])	EC50 (Leishmania donovani [4])	CC50 at 72 h [5]	IC50 (Leishmania donovani [6])	Activity (Leishmania donovani [7])	Activity (Leishmania donovani [8])	Activity (Leishmania donovani [9])	Activity (Leishmania donovani [10])	Activity (Leishmania donovani [11])	Activity (Leishmania donovani [12])
OC1(Cc2ccc(Cl)cc2)c2ccccc2C2=NCCN21 (stereo not given)	69.1	145 µM	2.1 µM	11.8 µM	80 µM							
OC1(Cc2ccccc2Cl)c2c(Cl)ccc(Cl)c2C2=NCCN21 (stereo not given)	19.7	82 µM	4.16 µM		41 µM							
C[C@@H]1[C@H](O)[C@@H](C)/C=C/C=C/C=C/C=C/C=C/C=C/C=C/[C@H](O[C@@H]2O[C@H](C)[C@@H](O)[C@H](N)[C@@H]2O)C[C@@H]2O[C@](O)(C[C@@H](O)C[C@@H](O)[C@H](O)CC[C@@H](O)C[C@@H](O)CC(=O)O[C@H]1C)C[C@H](O)[C@H]2C(=O)O [AMPHOTERICIN B]		16 µM			12 µM							
CSc1ccc(CC2(O)c3cc(Cl)c(Cl)cc3C3=NCCN32)cc1 (stereo not given)	31.1	31.1 µM	1 µM	2.1 µM	8.48 µM	7.3 µM	Active	Active	Active	Dose-dependent effect	Active	Active
OC1(Cc2ccc(Cl)cc2)c2cc(Cl)c(Cl)cc2C2=NCCN21 (stereo not given)	10.8	31.9 µM	2.95 µM	6.9 µM	8.91 µM							
OC1(Cc2ccccc2)c2ccccc2C2=NCCN21 (stereo not given)		> 200 µM	27.8 µM		182 µM							
OC1(Cc2ccc(Cl)cc2)c2c(Cl)ccc(Cl)c2C2=NCCN21 (stereo not given)	26.2	68.7 µM	2.62 µM	13.3 µM	33.8 µM	14.4 µM		Active	Active	Dose-dependent effect	Active	
CSc1ccc(CC2(O)c3c(Cl)ccc(Cl)c3C3=NCCN32)cc1 (stereo not given)	12.7	84.4 µM	6.65 µM		77.4 µM							
